We go through 62 compounds from PubChem BioAssay AID561 (The Scripps Research Institute Molecular Screening Center, 2006).

The campaign covered roughly 65,000 compounds. About 280 (0.43%) were called active.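 How the source made its calls: active means inhibition above the mean of all tested compounds plus 3 SD (cut at about 52% in these data); inactive means the rest.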 Only a selection was taken, and actives are over-represented in it overall.

Nuclear receptor ROR-alpha (Homo sapiens), sequence (P35398 whole entry, looked up, the tested form may be a part): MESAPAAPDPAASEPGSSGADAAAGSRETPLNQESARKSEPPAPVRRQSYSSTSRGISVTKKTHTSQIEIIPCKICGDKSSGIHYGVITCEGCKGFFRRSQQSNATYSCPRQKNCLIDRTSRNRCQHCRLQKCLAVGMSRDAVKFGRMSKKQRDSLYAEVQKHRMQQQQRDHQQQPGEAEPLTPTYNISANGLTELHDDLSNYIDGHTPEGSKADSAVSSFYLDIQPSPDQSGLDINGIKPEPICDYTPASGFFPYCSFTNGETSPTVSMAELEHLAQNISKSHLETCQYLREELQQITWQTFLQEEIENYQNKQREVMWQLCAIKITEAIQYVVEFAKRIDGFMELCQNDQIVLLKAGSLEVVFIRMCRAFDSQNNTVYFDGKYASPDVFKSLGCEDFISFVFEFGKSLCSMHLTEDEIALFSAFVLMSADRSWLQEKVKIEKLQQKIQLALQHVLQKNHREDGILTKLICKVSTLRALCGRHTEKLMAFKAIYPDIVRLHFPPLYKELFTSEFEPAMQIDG

The assay addresses Nuclear receptor ROR-alpha (Homo sapiens) (UniProt P35398). Briefly: inhibitors of orphan receptor RORA, primary screen, cell-based, luminescence (AID 561).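 Further: 0% = RORA-transfected cells with DMSO and 100% = mock-transfected cells lacking RORA.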 As to conditions: CHO-K1 Gal4-RORA LBD luciferase reporter, at 10 µM, hits give high values. The gist of the method:
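Test system: CHO-K1 cells with Gal4-hRORA LBD fusion and pG5-luc reporter | Timing: 20 h compound treatment, 37 °C | Detection: Luminescence from basal luciferase reporter expression | Read-out basis: % inhibition of basal luciferase versus +RORA/-RORA DMSO controls | Repeats: One measurement per compound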
As for `O=C(Nc1c(C(=O)N2CCCCC2)cnn1-c1ccccc1)c1ccco1`, the inhibition (in general, the change of the read-out against control, counted positive when it falls) was -6.7% (inactive).

For the compound `O=C(CC1NCCNC1=O)Nc1ccc(Oc2ccccc2)cc1` (configuration not stated), the inhibition was -7.9% (inactive).

As to `COc1ccccc1-n1nnnc1S(=O)(=O)Cc1ccc(Cl)cc1`, the inhibition is 54.4% (active).

Turning to `O=c1c2cc3c(=O)n(CC4CCCO4)c(=O)c3cc2c(=O)n1CC1CCCO1` (configuration not stated), the inhibition was 5.9% (inactive).

For `COc1ccc(N2CCN(C(=O)CSc3nc4cc(OC)c(OC)cc4cc3C#N)CC2)cc1`, the inhibition is 8.5% (inactive).

For the compound `Cc1ccc(NC(=O)NCC(c2cccnc2)N2CCOCC2)cc1` (configuration not stated), the inhibition is 20.8% (inactive).

In the case of `COc1ccc(-c2cc(C(F)(F)F)nc(S(C)(=O)=O)n2)cc1OC`, the inhibition is 60.9% (active).

As to `CCOC(=O)CCCNC(=O)CN1C(=O)NC(CCc2ccccc2)C1=O` (configuration not stated), the inhibition is -7.9% (inactive).

Regarding `Oc1ccc(Cl)cc1/C=N/c1nc2ccccc2[nH]1`, the inhibition is -51.7% (inactive).

For the compound `CN(Cc1ccccc1)c1nc2c(c(=O)[nH]c(=O)n2C)n1CCSc1nc2ccccc2[nH]1`, the inhibition was -1.9% (inactive).

With `O=C(Cc1ccccc1)n1nc(-c2ccccc2)nc1NCc1ccco1`, the inhibition was -8% (inactive).

For `CCOC(=O)C1=C(CC)Nc2ccccc2N=C1NC(=O)c1cccc(S(=O)(=O)N2CCCC2)c1`, the inhibition is -0.9% (inactive).

On to `c1ccc(-n2ncc3c2ncn2c(CSc4nc5ccccc5s4)nnc32)cc1`, for which the inhibition was 25% (inactive).

With `O=C(CSc1nc2ccccc2[nH]1)c1cccs1`, the inhibition is -56.5% (inactive).

As to `COc1ccccc1CNC(=O)C1CCN(c2nc3ccccc3o2)CC1`, the inhibition was 14% (inactive).

On to `Cc1noc(C)c1S(=O)(=O)Nc1ccc(C(=O)O)cc1`, for which the inhibition was -7.4% (inactive).

Consider `CC(C)OC(=O)C(C#N)c1nc2ccccc2nc1N1CCN(Cc2ccccc2)CC1` (configuration not stated), for which the inhibition was -19.7% (inactive).

Turning to `CC(C)n1c(SCC(=O)Nc2ccccc2N2CCCCC2)nc2c1c(=O)n(C)c(=O)n2C`, the inhibition is 18.7% (inactive).

As to `COc1ccc(-c2noc(-c3cccc(OC)c3OC)n2)cc1OC`, the inhibition is -89.8% (inactive).

On to `CC(C)(C)c1ccc(C(=O)CSc2ncn[nH]2)cc1`, for which the inhibition is -54.2% (inactive).

On to `CC1(C)CC(CCC(=O)Nc2ccccc2Cl)C(=O)O1` (configuration not stated), for which the inhibition was 6.6% (inactive).

`COC(=O)C(C)C1Sc2ccccc2NC1=O` (configuration not stated): the inhibition was 13.2% (inactive).

As for `CCCc1[nH]nc2c1C(c1ccc(OC)c(Cn3nc(C)c(Br)c3C)c1)C(C#N)=C(N)O2` (configuration not stated), the inhibition was 27.5% (inactive).

On to `O=C(O)CC(c1ccccc1)n1cnnn1` (configuration not stated), for which the inhibition is 15.8% (inactive).

Take `CC1CCCN(Cc2nc3c(c(=O)n(C)c(=O)n3C)n2CC(=O)c2ccccc2)C1` (configuration not stated): the inhibition is -31.2% (inactive).

In the case of `CCOc1cc(C(=O)N2CCc3cc(OC)c(OC)cc3C2)ccc1OC(F)F`, the inhibition is 57.3% (active).

For the compound `CC(=O)Nc1ccc(S(=O)(=O)N2CCN(CCCOc3cc(C)ccc3C)CC2)cc1`, the inhibition is 13.3% (inactive).

Turning to `C#CCNc1nc(C(C)C)nc2c1nnn2Cc1ccccc1F`, the inhibition was -1.9% (inactive).

With `COc1ccc(-n2ncc3c(N4CCCc5ccccc54)ncnc32)cc1`, the inhibition is -50.2% (inactive).

As to `COC(=O)c1ccc(C2NC(=O)NC(C)=C2C(=O)N(C)C)cc1` (configuration not stated), the inhibition was 29.5% (inactive).

On to `CCC(=O)NC(=Nc1nc2ccccc2s1)NC(=O)CC`, for which the inhibition was -48.7% (inactive).

As to `CCOc1cc(C(=S)N2CCOCC2)ccc1O`, the inhibition is 8.5% (inactive).

In the case of `Cc1cccc2nc(CNc3ccc(F)cc3)cn12`, the inhibition is -1% (inactive).

Consider `Cc1cc(C(=O)OCC(=O)NCc2ccco2)c(C)n1-c1ccccc1`, for which the inhibition was -61.4% (inactive).

`Cc1cc(C)nc(NC(=O)Nc2ccccc2C(F)(F)F)n1`: the inhibition was -29% (inactive).

In the case of `CCOC(=O)C1=C(C)NC(C)=C(C(=O)OCC)C1C1=COCCO1`, the inhibition was 7.2% (inactive).

As to `N#Cc1nc(Cc2ccccc2)oc1NCCc1ccccc1`, the inhibition was -54.1% (inactive).

With `CC(C)C[C@H](NC(=O)Nc1cccc(C(F)(F)F)c1)C(=O)O`, the inhibition is 11.1% (inactive).

For `COc1ccc(OC)c(CNC(=O)C2CCCN(c3nc4ccccc4o3)C2)c1` (configuration not stated), the inhibition is 33.3% (inactive).

Turning to `Fc1ccccc1OCCSc1nc2ccccc2o1`, the inhibition was -26.2% (inactive).

Regarding `COc1ccc(C(=O)Nc2nncs2)c(OC)c1`, the inhibition is -62.9% (inactive).

For the compound `CC(C)(C)NC(=O)Cn1nnc(-c2ccccc2Cl)n1`, the inhibition is -65.9% (inactive).

With `COc1ccc(OC)c(NC(=O)Cn2c(=O)oc3ccccc32)c1`, the inhibition is -7.4% (inactive).

For the compound `Cn1c(=O)c2c(nc(N3CCCCCC3)n2CC(O)COc2ccc(Cl)cc2)n(C)c1=O` (configuration not stated), the inhibition is -1% (inactive).

In the case of `C=CCOc1nc2c(c(=O)n(C)c(=O)n2C)n1Cc1ccc(Cl)cc1Cl`, the inhibition was 63.5% (active).

With `CC1CN(C(=O)CN2C(=O)NC(C)(c3ccccc3)C2=O)CC(C)O1` (configuration not stated), the inhibition was 11.6% (inactive).

On to `CC(=O)Nc1ccn(Cc2c(F)cccc2Cl)n1`, for which the inhibition is -27.2% (inactive).

Consider `CCS(=O)(=O)n1nc(-c2ccc(OC)cc2)nc1SC`, for which the inhibition was -52.4% (inactive).

For `O=C(Cn1c(-c2cncs2)nc2ccccc21)NC1CCCC1`, the inhibition is 19.7% (inactive).

Consider `c1ccc2c(c1)OCC(CNc1ncnc3nc[nH]c13)O2` (configuration not stated), for which the inhibition was -20.2% (inactive).

For the compound `O=c1cc(-c2ccccc2)nc(N2CCCCC2)[nH]1`, the inhibition is -0.2% (inactive).

As to `N#CC(=C1SC=CS1)c1nc(-c2ccccc2)cs1`, the inhibition is -59.7% (inactive).

Take `CCOC(=O)CSc1nncc2ccc(OC)c(OC)c12`: the inhibition is 21% (inactive).

Turning to `COc1ccccc1CNC(=O)CCCNS(=O)(=O)c1cccc2nsnc12`, the inhibition was 12.8% (inactive).

`COc1ccc(OC)c(Nc2nc(-c3ccc(O)c(O)c3)cs2)c1`: the inhibition is 74.4% (active).

Regarding `COc1cc(OC)c(C(=O)Nc2ccc(N(C)C)cc2)cc1OC`, the inhibition is -58.1% (inactive).

As to `COc1ccc(-c2nn(-c3ccccc3)cc2C(=O)Nc2nc(CC(C)=O)ns2)cc1`, the inhibition was -0.5% (inactive).

Take `CCOC(=O)Nc1ccccc1N1C(=O)c2ccccc2C1=O`: the inhibition was -13% (inactive).

Regarding `COc1ccccc1C(=O)C(O)c1ccccc1OC` (configuration not stated), the inhibition was -19.7% (inactive).

Turning to `CC(=O)Oc1ccc(C(=O)Nc2nccs2)cc1`, the inhibition is -61% (inactive).

Regarding `O=C(NCc1ccccn1)c1c(O)c2c([nH]c1=O)CCCC2`, the inhibition was 9.5% (inactive).

Take `CCCCOc1ccc(-c2ncc(C(=O)OCC)c(N)n2)cc1`: the inhibition is -59.3% (inactive).
